Reference: the RNAGym collection of RNA variant scans (doi:10.1126/science.aae0568)
Variants at the floor of the assay were thinned out.

B1: tRNA (parent)
chain: GUUCCGUUGGCGUAAUGGUAACGCGUCUCCCUCCUAAGGAGAAGACUGCGGGUUCGAGUCCCGUACGGAACG

Variants of: B1
Assay: yeast fitness relative to wild type (ratio to wild type); higher = fitter; tRNA-Arg(CCU), competitive growth, 37 C, YPD
Summary of the method: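 Gene amplicons from the start population and from each of six end populations were read by 100-nucleotide paired-end sequencing. Those end populations came from pooled Saccharomyces cerevisiae strains carrying tRNA-Arg(CCU) gene variants at the native locus, competed in YPD at 37°C for 24 hours. Fitness relative to wild type was worked out from changes in genotype frequencies. Genotypes needed ≥ 100 starting reads, and estimates < 0.5 were set to 0.5.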

Going from U8C A45C C66U to U8C A15G U19A C29A A36G G51A, the yeast fitness falls from 0.626 to at most 0.5.

U8C A20C G51A and U8C A21U C34A A40C G68C cannot be ordered by yeast fitness: at most 0.5 for the first, at most 0.5 for the second.

Compared with U8C C24U A42C G50U, U8A G67A is lower in yeast fitness: 0.674 for the first, 0.586 for the second.

U8C A43U G50C and U8C A15U G38C G39A A43C C60G A65C cannot be ordered by yeast fitness: at most 0.5 for the first, at most 0.5 for the second.

U8A C27A A37U A57U and U8C A21U U32A C49U C55U cannot be ordered by yeast fitness: at most 0.5 for the first, at most 0.5 for the second.

Going from U8A A20C C31U to U8A A42U, the yeast fitness rises from at most 0.5 to 0.833.

U8C A14C C33A C46A G67A and U8C C22U C29U cannot be ordered by yeast fitness: at most 0.5 for the first, at most 0.5 for the second.

U8A C27A G39C G51C and U8C C11G G58U cannot be ordered by yeast fitness: at most 0.5 for the first, at most 0.5 for the second.

U8A C46A G68C and U8A U19C A36U cannot be ordered by yeast fitness: at most 0.5 for the first, at most 0.5 for the second.

Compared with U8C A20G C34G C66U, U8A C31A is lower in yeast fitness: 0.696 for the first, 0.605 for the second.

First: U8C A14C G18A C31U A45G
Second: U8A A20G U26C A40C
The yeast fitness of the first is lower: at most 0.5 for the first, 0.617 for the second.

Going from U8A A20G C33A A57G to U8C C27U C31A, the yeast fitness rises from at most 0.5 to 0.56.

Compared with U8C A14C C27G C46G A65G, U8C A43C C49G C61A is higher in yeast fitness: at most 0.5 for the first, 0.693 for the second.

Going from U8A C11A A14G C24A C29A C34U C61G A65C to U8C A21G A42G, the yeast fitness rises from at most 0.5 to 0.675.

U8C A21C C27U C49U G58C C61A A65U and U8C A15C C34U A57C cannot be ordered by yeast fitness: at most 0.5 for the first, at most 0.5 for the second.

Going from U8A C11U A20C A70U to U8C A14U C30A C66U A70G, the yeast fitness rises from at most 0.5 to 0.546.

Going from U8A A43G A45C C49G to U8A C33U G67A, the yeast fitness falls from 0.58 to at most 0.5.

U8A G10C A20U G41U G51C and U8C C22A U64A G68C cannot be ordered by yeast fitness: at most 0.5 for the first, at most 0.5 for the second.

Compared with U8A U26A C29A A65C A70C, U8A G51A is higher in yeast fitness: at most 0.5 for the first, 0.63 for the second.

Compared with U8C C11U U16C C46U C49A, U8A C11U A20C is lower in yeast fitness: 0.573 for the first, at most 0.5 for the second.

Going from U8A G17A C22U to U8A G9A G67A, the yeast fitness falls from 0.607 to 0.553.

Compared with U8A C24A C30U C31U G48C, U8C C22A U53A is lower in yeast fitness: 0.58 for the first, at most 0.5 for the second.

Compared with U8A A21G A36G, U8A G23C G51C C62G is higher in yeast fitness: 0.65 for the first, 0.727 for the second.

First: U8C A42U A70G
Second: U8A G9A C60G
The yeast fitness of the first is higher: 0.729 for the first, at most 0.5 for the second.

First: U8C C22U C27U G58C
Second: U8C C24A C46G G63A
The yeast fitness of the first is lower: at most 0.5 for the first, 0.597 for the second.

Compared with U8C C27U A42U, U8A C24A U28C G56A is higher in yeast fitness: 0.552 for the first, 0.556 for the second.

U8A G17A C31U C33U C34U C46G C62A and U8A A42U U47C C55G cannot be ordered by yeast fitness: at most 0.5 for the first, at most 0.5 for the second.

U8A C34G and U8C A20G C33A G44A C61U cannot be ordered by yeast fitness: at most 0.5 for the first, at most 0.5 for the second.

U8A C30U A57C and U8A C30G U59A cannot be ordered by yeast fitness: at most 0.5 for the first, at most 0.5 for the second.

U8C C22U G58C and U8C A15C U32C cannot be ordered by yeast fitness: at most 0.5 for the first, at most 0.5 for the second.

U8A G25C U35A and U8A C11U G25C G39C cannot be ordered by yeast fitness: at most 0.5 for the first, at most 0.5 for the second.

U8A A21C A42U G50A and U8C C11A C66G cannot be ordered by yeast fitness: at most 0.5 for the first, at most 0.5 for the second.

U8A C27G G39A C46U G67A and U8C C11U C46U C49A cannot be ordered by yeast fitness: at most 0.5 for the first, at most 0.5 for the second.

Compared with U8A C30G C46A G63A, U8A A40C is higher in yeast fitness: at most 0.5 for the first, 0.774 for the second.

Going from U8A G18A C30G A40C U47C G52A to U8A G23C C61U, the yeast fitness rises from at most 0.5 to 0.575.

Compared with U8A G48A, U8C C24G C29A A43U G68C is lower in yeast fitness: 0.666 for the first, at most 0.5 for the second.

U8A C29G A70G and U8C A42G G51U A57U cannot be ordered by yeast fitness: at most 0.5 for the first, at most 0.5 for the second.

U8A U26A C55G and U8C A20G A65G G68A cannot be ordered by yeast fitness: at most 0.5 for the first, at most 0.5 for the second.

First: U8C A69U
Second: U8C A69C
The yeast fitness of the first is lower: 0.933 for the first, 0.991 for the second.

First: U8A U13C C66U
Second: U8A G12A C22A C31G A65C
The yeast fitness of the first is higher: 0.607 for the first, at most 0.5 for the second.

U8A A36C U53C and U8C A14U G48C A70C cannot be ordered by yeast fitness: at most 0.5 for the first, at most 0.5 for the second.

Going from U8A G17A U19C to U8A G39C A70C, the yeast fitness rises from 0.586 to 0.751.

First: U8A C66G G68C
Second: U8C A43C C49G
The yeast fitness of the first is lower: at most 0.5 for the first, 0.597 for the second.

Compared with U8A C24U A40C A42C A45U, U8A G12A A20C G56C U59A is higher in yeast fitness: at most 0.5 for the first, 0.581 for the second.

First: U8A C31A C33G
Second: U8A C11U U19C C46A C66U
The yeast fitness of the first is lower: 0.542 for the first, 0.578 for the second.

U8C A36U G38A G68C and U8A A40C C46U G52A cannot be ordered by yeast fitness: at most 0.5 for the first, at most 0.5 for the second.

U8A C27U A43U and U8C C11A C30A cannot be ordered by yeast fitness: at most 0.5 for the first, at most 0.5 for the second.

U8A G9C G38A A40C and U8C A15U U16A U26A G58A cannot be ordered by yeast fitness: at most 0.5 for the first, at most 0.5 for the second.

Compared with U8A G23A, U8A C24G is lower in yeast fitness: 0.597 for the first, at most 0.5 for the second.

Going from U8A C24A to U8C, the yeast fitness rises from 0.624 to 1.03.

Going from U8A C11A C27U to U8A U59C, the yeast fitness rises from 0.546 to 0.748.

Compared with U8C C11U C27A C30G C46U U47A, U8A G12A G44A C60U G67C is lower in yeast fitness: 0.603 for the first, at most 0.5 for the second.

Going from U8A G52A G56C to U8A C34A A65U, the yeast fitness falls from 0.841 to at most 0.5.

First: U8A G18A G41C A57G
Second: U8A G12A
The yeast fitness of the first is lower: at most 0.5 for the first, 0.824 for the second.

Going from U8A C62U to U8A C11U C61U C62U C66A, the yeast fitness falls from 0.7 to at most 0.5.

Going from U8C A65G to U8C A65C, the yeast fitness rises from 0.929 to 0.964.

Going from U8C C24A to U8A C24U U28C A40C G67C, the yeast fitness falls from 0.616 to at most 0.5.

U8A C31U C60A C62G A70C and U8A G18A G67U A69C cannot be ordered by yeast fitness: at most 0.5 for the first, at most 0.5 for the second.

First: U8A C30A A37G C46U A57C
Second: U8C C22A A36C G63A G67C
The yeast fitness of the first is higher: 0.579 for the first, at most 0.5 for the second.

Going from U8A U13A A14C G56C to U8C A45U C49U, the yeast fitness rises from at most 0.5 to 0.714.

U8C A15C A21U and U8A G50C G56A cannot be ordered by yeast fitness: at most 0.5 for the first, at most 0.5 for the second.

Compared with U8C A15G G25C A45U, U8A U47C A57C U64C is lower in yeast fitness: 0.684 for the first, at most 0.5 for the second.

U8A G18A C30A U32A U35G A65C and U8C C11U G17C C31A A65C cannot be ordered by yeast fitness: at most 0.5 for the first, at most 0.5 for the second.

Going from U8C A14U C30A C61U C62A A70G to U8A C22G C55G, the yeast fitness rises from 0.532 to 0.651.

U8C C11A A20U C66U and U8A C29U C34U C49A G67A cannot be ordered by yeast fitness: at most 0.5 for the first, at most 0.5 for the second.

U8A A20U C31U A45G and U8A C31U A37G cannot be ordered by yeast fitness: at most 0.5 for the first, at most 0.5 for the second.

Compared with U8C A65U A69C, U8A A45G C61G C62U is lower in yeast fitness: 0.615 for the first, at most 0.5 for the second.

First: U8C A45U A65U
Second: U8A U26C A43U C55U
The yeast fitness of the first is higher: 0.709 for the first, at most 0.5 for the second.

U8C C11G G63A C66G and U8A G44A U64C C66A cannot be ordered by yeast fitness: at most 0.5 for the first, at most 0.5 for the second.

U8A C24A U64A and U8A C31G C46U C60A cannot be ordered by yeast fitness: at most 0.5 for the first, at most 0.5 for the second.

First: U8A G18C C24A U32C
Second: U8A G52C
The yeast fitness of the first is higher: 0.607 for the first, at most 0.5 for the second.

First: U8A G18A C34U A42C
Second: U8C C11A
The yeast fitness of the first is lower: at most 0.5 for the first, 0.698 for the second.

Going from U8C C11U to U8C C11G, the yeast fitness falls from 1.02 to 0.686.

U8A C29A U54C and U8A U13A G18C C24G U32G G58U cannot be ordered by yeast fitness: at most 0.5 for the first, at most 0.5 for the second.

U8C C24G C55A and U8A U13A A14C U16A G63A G67A cannot be ordered by yeast fitness: at most 0.5 for the first, at most 0.5 for the second.

U8A G25C A37C and U8A C34G A37U A42U A57G cannot be ordered by yeast fitness: at most 0.5 for the first, at most 0.5 for the second.

U8C A20U C29U C30G A37G G44A and U8C C22G U47C U53G cannot be ordered by yeast fitness: at most 0.5 for the first, at most 0.5 for the second.

First: U8A G10C C66U
Second: U8C A21G A69C
The yeast fitness of the first is lower: at most 0.5 for the first, 0.761 for the second.

Going from U8C A20U A57G to U8C A14G G68A, the yeast fitness rises from at most 0.5 to 0.534.

Compared with U8A C31G A42C C55U G68A, U8C A42U is higher in yeast fitness: at most 0.5 for the first, 0.791 for the second.

First: U8A U54C
Second: U8A C22G A36U
The yeast fitness of the first is higher: 0.657 for the first, at most 0.5 for the second.

U8A C22U G56A U59A and U8A A40G A42U A45U U59G cannot be ordered by yeast fitness: at most 0.5 for the first, at most 0.5 for the second.

U8A C11U G25C G39C A45U and U8C C22G U54A U59A C61U cannot be ordered by yeast fitness: at most 0.5 for the first, at most 0.5 for the second.

In the case of U8C A40G C55U A65C, the yeast fitness is reported as at most 0.5.
